Values after ≈ are worked out from the molar mass of the structure shown.
Key:
A549 [1] = assay: Cell cycle arrest in A549 cells by accumulation at S phase at 100 nM; type: functional, Homo sapiens
A549 [2] = assay: Cell cycle arrest in A549 cells by accumulation at G1 phase at 100 nM; type: functional, Homo sapiens
A549 [3] = assay: Cell cycle arrest in A549 cells by accumulation at G2/M phase at 100 nM; type: functional, Homo sapiens
[4] = Cytotoxicity against p53 mutated PANC1 cells ATCC CRL1469 by MTT assay; type: cell-based; conditions: human, panc-1
Procedure, shortened: (§1)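 MTT cell proliferation assay following previously described protocols. Each sample assayed at least three times to derive the final IC50.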

A549 [5] = assay: Cell cycle arrest in A549 cells by accumulation at S phase at 10 nM; type: functional, Homo sapiens
A549 [6] = assay: Cell cycle arrest in A549 cells by accumulation at S phase at 1 nM; type: functional, Homo sapiens
Candida albicans [7] = assay: Antifungal activity against Candida albicans ATCC 44506 at 25 ug/disk by agar diffusion assay; type: functional; conditions: read-out: IZ
Procedure, shortened: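 Sabouraud dextrose agar plates seeded with 10^5/mL C. albicans. Disks loaded with 25 µg compound, dried and placed on the agar. Incubated 37 °C for 24 h, then the growth-inhibition zone was measured. A nystatin disk (100 IU) ran on the same plate as control.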

A549 [8] = assay: Cell cycle arrest in A549 cells by accumulation at G2/M phase at 10 nM; type: functional, Homo sapiens
A549 [9] = assay: Cell cycle arrest in A549 cells by accumulation at G2/M phase at 0.1 nM; type: functional, Homo sapiens
A549 [10] = assay: Cytotoxicity against human A549 cells ATCC CCL-185 by MTT assay; type: cell-based; procedure, shortened: as §1
A549 [11] = assay: Cell cycle arrest in A549 cells by accumulation at G1 phase at 10 nM; type: functional, Homo sapiens
A549 [12] = assay: Cell cycle arrest in A549 cells by accumulation at G1 phase at 0.1 nM; type: functional, Homo sapiens
A549 [13] = assay: Cell cycle arrest in A549 cells by accumulation at G2/M phase at 1 nM; type: functional, Homo sapiens
DLD-1 = assay: Cytotoxicity against p53 mutated NCI-DLD1 cells by MTT assay; type: cell-based; conditions: human; procedure, shortened: as §1
A549 [14] = assay: Cell cycle arrest in A549 cells by accumulation at G1 phase at 1 nM; type: functional, Homo sapiens
Candida albicans [15] = assay: Antifungal activity against Candida albicans ATCC 44506 by broth dilution assay; type: functional
Procedure, shortened: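 Broth microdilution in 96-well plates, seeded at 10^3 cells/mL. Compound tested as 2-fold dilutions from 5 to 0.4 µg/mL. Incubated 37 °C for 24 h. MIC taken as the lowest concentration completely inhibiting growth. 5-Fluorocytosine served as antifungal control.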

A549 [16] = assay: Cell cycle arrest in A549 cells by accumulation at S phase at 0.1 nM; type: functional, Homo sapiens
[17] = Cytotoxicity against human NCI-ADR-RES cells by MTT assay; type: cell-based; procedure, shortened: as §1
[18] = Cytotoxicity against mouse NCI-P388 cells by MTT assay; type: cell-based; procedure, shortened: as §1

Structure (SMILES) | Activity (A549 [1]) [%] | Activity (A549 [2]) [%] | Activity (A549 [3]) [%] | Activity [4] | Activity (A549 [5]) [%] | Activity (A549 [6]) [%] | zone of inhibition at 25 µg/disc (Candida albicans [7]) [mm] | Activity (A549 [8]) [%] | Activity (A549 [9]) [%] | IC50 (A549 [10]) [nM] | Activity (A549 [11]) [%] | Activity (A549 [12]) [%] | Activity (A549 [13]) [%] | Activity (DLD-1) | Activity (A549 [14]) [%] | MIC (Candida albicans [15]) [µg/mL] | Activity (A549 [16]) [%] | IC50 [17] [nM] | IC50 [18] [nM]
CC(=O)O[C@H]1C(=O)[C@@]2(C)[C@H]([C@H](OC(=O)c3ccccc3)[C@]3(O)C[C@H](OC(=O)[C@H](O)[C@@H](NC(=O)c4ccccc4)c4ccccc4)C(C)=C1C3(C)C)[C@]1(OC(C)=O)CO[C@@H]1C[C@@H]2O [PACLITAXEL] | 0 | 1.56 | 98.44 |  |  |  |  |  |  |  |  |  |  |  |  |  |  |  | 
CCC[C@@H]1C[C@H](OC)C[C@H](C)C[C@@H]2C[C@@H](OC(=O)/C=C\CCc3coc(/C=C\CNC(=O)OC)n3)C[C@H](CC(=O)O1)O2 [NEOPELTOLIDE] | 22.02 | 63.03 | 14.95 | Active | 30.27 | 39.95 | 17 | 10.07 | 13.59 | 1.2 | 59.66 | 46.4 | 13.94 | Active | 46.11 | 0.625 (≈ 1.06 µM) | 40.01 | 5.1 | 0.56
